According to ChEMBL document CHEMBL5357037, “Scaffold hopping based designing of selective ALDH1A1 inhibitors to overcome cyclophosphamide resistance: synthesis and biological evaluation” (RSC Med Chem, 2024):
Activity calls are given as the source filed them. The rule behind the calls is not given here.

What was measured:
[1] = Lipid-water partition coefficient, logP of the compound; format: physicochemical
A549 [2] = experiment: Synergistic anticancer activity against human A549 cells assessed as combination index incubated for 19 hrs in presence of Mafosfamide by MTT assay; format: functional
Outline: (§1)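 A549 and MIA PaCa-2 cells, chosen for high ALDH1A1 expression, were obtained from NCCS. Viability was measured by MTT. Combination arms paired mafosfamide with ALDH1A1 inhibitors. Combination indices were calculated with the Chou–Talalay equation.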

[3] = target: T1, Aldehyde dehydrogenase 1A1 (Homo sapiens, UniProt P00352); experiment: Inhibition of human ALDH1A1 using propionaldehyde as substrate preincubated with enzyme for 15 mins followed by substrate addition in presence of NAD+ and measured for 5 mins by spectrophotometric analysis
T1 sequence (P00352 whole entry): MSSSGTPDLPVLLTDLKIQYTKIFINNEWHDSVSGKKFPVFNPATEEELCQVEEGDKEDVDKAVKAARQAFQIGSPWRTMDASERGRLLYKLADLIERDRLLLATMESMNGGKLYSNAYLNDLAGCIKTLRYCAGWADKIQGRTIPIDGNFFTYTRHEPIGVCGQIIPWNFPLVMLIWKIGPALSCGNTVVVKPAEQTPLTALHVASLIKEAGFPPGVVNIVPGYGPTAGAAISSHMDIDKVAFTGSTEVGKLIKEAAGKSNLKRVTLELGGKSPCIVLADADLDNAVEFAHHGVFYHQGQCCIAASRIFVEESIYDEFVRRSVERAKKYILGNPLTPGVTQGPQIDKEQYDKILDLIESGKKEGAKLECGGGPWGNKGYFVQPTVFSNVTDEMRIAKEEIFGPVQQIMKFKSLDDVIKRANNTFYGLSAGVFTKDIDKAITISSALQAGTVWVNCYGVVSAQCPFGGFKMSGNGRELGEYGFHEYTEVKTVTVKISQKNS
Outline: (§2)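 Human recombinant ALDH1A1, ALDH2 or ALDH3A1 preincubated with test compounds for 15 min at 25 °C. NADH absorbance read kinetically for 5 min. IC50 fitted from five concentrations vs %inhibition. Single-point final concentrations were 10 μM for ALDH1A1 and 100 μM for ALDH2 and ALDH3A1.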

A549 [4] = experiment: Anticancer activity against human A549 cells assessed as reduction in cell viability incubated for 19 hrs by MTT assay; format: functional, cell-based; outline: as §1
[5] = target: T2, Aldehyde dehydrogenase, dimeric NADP-preferring (Homo sapiens, UniProt P30838); experiment: Inhibition of human ALDH3A1 using 4-nitrobenzaldehyde as substrate preincubated with enzyme for 15 mins followed by substrate addition in presence of NAD+ and measured for 5 mins by spectrophotometric analysis; outline: as §2
T2 sequence (P30838 whole entry): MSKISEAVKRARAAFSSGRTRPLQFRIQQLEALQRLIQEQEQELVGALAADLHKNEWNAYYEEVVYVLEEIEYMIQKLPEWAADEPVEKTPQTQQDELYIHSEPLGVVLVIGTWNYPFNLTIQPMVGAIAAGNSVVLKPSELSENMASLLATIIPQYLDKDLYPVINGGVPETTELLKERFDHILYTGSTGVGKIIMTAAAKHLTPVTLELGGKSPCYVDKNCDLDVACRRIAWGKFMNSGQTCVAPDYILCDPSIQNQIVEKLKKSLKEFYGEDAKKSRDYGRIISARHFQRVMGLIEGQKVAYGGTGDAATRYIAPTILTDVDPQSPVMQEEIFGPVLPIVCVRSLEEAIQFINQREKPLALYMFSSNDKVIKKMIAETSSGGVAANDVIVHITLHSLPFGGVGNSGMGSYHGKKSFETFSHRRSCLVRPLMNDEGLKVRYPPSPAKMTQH

MIA PaCa-2 [6] = experiment: Anticancer activity against human MIAPaCa-2 cells assessed as reduction in cell viability incubated for 19 hrs by MTT assay; format: functional, cell-based; outline: as §1
[7] = target: T3, Aldehyde dehydrogenase, mitochondrial (Homo sapiens, UniProt P05091); experiment: Inhibition of human ALDH2 using acetaldehyde as substrate preincubated with enzyme for 15 mins followed by substrate addition in presence of NAD+ and measured for 5 mins by spectrophotometric analysis; outline: as §2
T3 sequence (P05091 whole entry): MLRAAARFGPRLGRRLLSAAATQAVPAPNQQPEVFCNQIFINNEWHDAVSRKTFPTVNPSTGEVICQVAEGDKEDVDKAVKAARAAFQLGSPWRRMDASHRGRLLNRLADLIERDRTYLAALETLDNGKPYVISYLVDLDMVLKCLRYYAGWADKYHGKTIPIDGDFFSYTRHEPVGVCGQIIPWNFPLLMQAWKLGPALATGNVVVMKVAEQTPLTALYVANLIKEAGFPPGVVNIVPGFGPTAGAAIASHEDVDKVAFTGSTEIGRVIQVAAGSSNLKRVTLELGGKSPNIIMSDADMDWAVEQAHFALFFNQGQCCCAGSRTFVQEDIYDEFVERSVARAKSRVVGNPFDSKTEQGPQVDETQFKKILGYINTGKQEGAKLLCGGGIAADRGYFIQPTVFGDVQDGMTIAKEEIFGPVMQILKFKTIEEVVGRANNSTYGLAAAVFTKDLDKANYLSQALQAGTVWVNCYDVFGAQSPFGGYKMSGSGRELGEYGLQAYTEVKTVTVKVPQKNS

A549 [8] = experiment: Reversal of Mafosfamide resistance in human A549 cells assessed as increase in Mafosfamide sensitivity by measuring reduction in cell viability measured after 19 hrs in presence of Mafosfamide by MTT assay; format: functional, cell-based; outline: as §1
MIA PaCa-2 [9] = experiment: Reversal of Mafosfamide resistance in human MIAPaCa-2 cells assessed as increase in Mafosfamide sensitivity by measuring reduction in cell viability measured after 19 hrs in presence of Mafosfamide by MTT assay; format: functional, cell-based; outline: as §1
MIA PaCa-2 [10] = experiment: Synergistic anticancer activity against human MIAPaCa-2 cells assessed as combination index incubated for 19 hrs in presence of Mafosfamide by MTT assay; format: functional; outline: as §1
A549 [11] = experiment: Anticancer activity against human A549 cells assessed as reduction in cell viability at 370 uM incubated for 19 hrs by MTT assay; format: functional, cell-based
MIA PaCa-2 [12] = experiment: Anticancer activity against human MIAPaCa-2 cells assessed as reduction in cell viability at 315 uM incubated for 19 hrs by MTT assay; format: functional, cell-based
[13] = target: T4, Aldehyde dehydrogenase, dimeric NADP-preferring (Homo sapiens) (UniProt P30838); experiment: Inhibition of human ALDH3A1 using 4-nitrobenzaldehyde as substrate at 100 uM preincubated with enzyme for 15 mins followed by substrate addition in presence of NAD+ and measured for 5 mins by spectrophotometric analysis; settings: time 20.0 min; outline: as §2
T4 sequence (whole entry): T2 sequence (P30838 whole entry)

[14] = target: T5, Aldehyde dehydrogenase 1A1 (Homo sapiens) (UniProt P00352); experiment: Inhibition of human ALDH1A1 using propionaldehyde as substrate at 10 uM preincubated with enzyme for 15 mins followed by substrate addition in presence of NAD+ and measured for 5 mins by spectrophotometric analysis; settings: time 20.0 min; outline: as §2
T5 sequence (whole entry): T1 sequence (P00352 whole entry)

[15] = target: T6, Aldehyde dehydrogenase, mitochondrial (Homo sapiens) (UniProt P05091); experiment: Inhibition of human ALDH2 using acetaldehyde as substrate at 100 uM preincubated with enzyme for 15 mins followed by substrate addition in presence of NAD+ and measured for 5 mins by spectrophotometric analysis; settings: time 20.0 min; outline: as §2
T6 sequence (whole entry): T3 sequence (P05091 whole entry)

| Structure (SMILES) | logP [1] | IC50 [3] | IC50 [5] | IC50 [7] | inhibition [13] | inhibition [14] | inhibition [15] | IC50 ([5]; read-out: IC50) | IC50 ([7]; read-out: IC50) | CI (A549 [2]) | Activity (A549 [4]) | Activity (MIA PaCa-2 [6]) | Activity (A549 [8]) | Activity (MIA PaCa-2 [9]) | CI (MIA PaCa-2 [10]) | Activity (A549 [11]) | Activity (MIA PaCa-2 [12]) |
| --- | --- | --- | --- | --- | --- | --- | --- | --- | --- | --- | --- | --- | --- | --- | --- | --- | --- |
| CN(C)c1ccc(-c2nc3ccccc3n2Cc2ccccc2)cc1 | 4.17 | 0.55 µM | Not Active | Not Active | – | – | – | – | – | 0.69 | inactive | inactive | Active | Active | 0.81 | – | – |
| CC(C)CCn1c(CN2CCN(C(=O)C3CC3)CC2)nc2c1c(=O)n(C)c(=O)n2C | – | – | – | – | – | – | – | – | – | – | – | – | Active | Active | – | – | – |
| CN(C)c1ccc(Cn2c(-c3ccc(N(C)C)cc3)nc3ccccc32)cc1 | 4.02 | – | – | – | inactive | inactive | inactive | – | – | – | – | – | – | – | – | – | – |

The next lines start with results.

| logP [1] | IC50 [3] | IC50 [5] | IC50 [7] | inhibition [13] | inhibition [14] | inhibition [15] | IC50 ([5]; read-out: IC50) | IC50 ([7]; read-out: IC50) | Structure (SMILES) | CI (A549 [2]) | Activity (A549 [4]) | Activity (MIA PaCa-2 [6]) | Activity (A549 [8]) | Activity (MIA PaCa-2 [9]) | CI (MIA PaCa-2 [10]) | Activity (A549 [11]) | Activity (MIA PaCa-2 [12]) |
| --- | --- | --- | --- | --- | --- | --- | --- | --- | --- | --- | --- | --- | --- | --- | --- | --- | --- |
| 4.73 | 0.32 µM | Not Active | Not Active | – | – | – | – | – | Clc1ccc(-c2nc3ccccc3n2Cc2ccccc2)cc1 | 0.91 | – | – | Active | Active | 0.98 | Active | Active |
| 4.19 | 8.67 µM | – | – | – | – | – | 98.3 µM | 95.6 µM | c1ccc(Cn2c(-c3ccccc3)nc3ccccc32)cc1 | – | – | – | – | – | – | – | – |
| 4.19 | 1.63 µM | Not Active | Not Active | – | – | – | – | – | COc1ccc(-c2nc3ccccc3n2Cc2ccccc2)cc1 | 0.74 | inactive | inactive | Active | Active | 0.84 | – | – |
